In series [1] the test system is NFκB transcriptional activity in MDA-MB-468 cells. Nature of the series: NFκB dual luciferase reporter assay. Type of series: cell-based. The essentials:
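MDA-MB-468 cells (7×10^5 per 6 cm plate, 24 h attachment) were transfected with 1 µg/plate Cignal NFκB reporter (6× NFκB element-driven firefly, CMV-Renilla) using Oligofectamine in opti-MEM for 5 h at 37 °C. They were then re-fed with RPMI/10% FCS and reseeded into 96-well plates. Cells were pretreated for 1 h with 100 µM NRH and/or 20 ng/mL TNFα, then given test compound (DMSO ≤0.5% final) for 18 h. Passive lysis, dual-luciferase read-out.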

For the next series, the system named is MDA-MB-468 cells. Kind of series: Toxicity in MDA-MB-468 cells, MTT assay. Format: cell-based.
For another series, the target named is T1, Recombinant human NQO2 (Homo sapiens, UniProt P16083).
T1 sequence (P16083 1-231): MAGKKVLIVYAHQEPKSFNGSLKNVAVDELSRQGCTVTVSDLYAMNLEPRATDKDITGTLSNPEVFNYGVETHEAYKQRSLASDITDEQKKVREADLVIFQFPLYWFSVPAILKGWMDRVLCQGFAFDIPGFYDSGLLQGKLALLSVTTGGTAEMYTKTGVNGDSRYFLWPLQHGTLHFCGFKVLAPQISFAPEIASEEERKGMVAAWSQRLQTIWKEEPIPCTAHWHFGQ
Kind of series: Inhibition of recombinant NQO2 enzymatic activity. Format: biochemical. The conditions noted are these: for IC50: 200 μM NRH, DCPIP; for ΔGexp, experimentally determined binding affinity: derived from IC50 by the Cheng-Prusoff equation.

In the next series the test system is K562 cells. Nature of the series: 96 hour toxicity, XTT assay. Format: cell-based. The conditions noted are these: read-out: 96 hour Toxicity in Cells IC50, K562.
For series [2], the system named is NFκB in Renal Carcinoma cells. The conditions noted are these: cited from earlier work.
Another series concerns Recombinant human NQO1. The following applies: previously reported; cited from earlier work.
The next series concerns BT474 cells. Kind of series: CB1954 toxicity in BT474 cells. Format: cell-based. The conditions noted are these: Homo sapiens.
[3] abbreviates: IC50 + BSA, presence of 2 μM BSA.
Where [4] appears, read: read-out: IC50 + BSA, presence of 2 μM BSA.
[5] abbreviates: read-out: IC50 – BSA, absence of BSA.
Where [6] appears, read: read-out: 96 hour Toxicity in Cells IC50, MDA-MB-468, 96 hour exposure.
Where [7] appears, read: Homo sapiens, MDA-MB-468, read-out: 3hr toxicity (IC50) Inhibitor alone.

The structures appear in SMILES notation. Read-outs that look alike come from different tables or passages of the source.

This is an account of results in paper PMC3272422 (Molecular cancer therapeutics, 2011).

Regarding `NC(=O)C1=CN([C@@H]2O[C@H](CO)[C@@H](O)[C@H]2O)C=CC1` [NRH, N-ribosyl nicotinamide, reference compound], in series [1] (100μM NRH, without TNFα), the “NFκB activity (luciferase)” value is given as “stimulates NFκB activity”. Moreover, the “toxicity of NRH itself” value with MDA-MB-468 cells (1μM to 1mM NRH) is recorded as “no toxicity”.
For the molecule `CCN(CC)CCCC(C)Nc1c2ccc(Cl)cc2nc2ccc(OC)cc12` (stereo not drawn) [NSC14229, Quinacrine], the IC50 at Recombinant human NQO2 (setting [3]) was 8.5 ± 1.6 µM; at Recombinant human NQO2 (IC50 – BSA, absence of BSA), 0.2 ± 0.05 µM; with K562 cells (Homo sapiens, K562, 96 h), 4 ± 3.6 µM. Besides, at Recombinant human NQO2, the “ΔGexp, experimentally determined binding affinity” value (“ΔGexp, experimentally” below) is -9.197 kcal/mol. Moreover, the “basal and induced activity of NFκB” value in series [2] is reported as “effectively suppressed”.
Turning to `Nc1cc2c(cc1[N+](=O)[O-])[nH]c1c(-c3ccccc3)nccc12` [NSC620318], the “ΔGexp, experimentally” value on Recombinant human NQO2 was -9.197 kcal/mol. Also, the IC50 is 4.1 ± 1.05 µM at Recombinant human NQO2 (setting [4]), 0.2 ± 0.01 µM on Recombinant human NQO2 (setting [5]), 22 ± 9.1 µM in the series on MDA-MB-468 cells (setting [6]) and 35 ± 33 µM in the series on K562 cells (96 hour exposure).
As for `O=C1c2c(c3c4ccccc4[nH]c3c3[nH]c4ccccc4c23)C(=O)N1Cc1ccccc1` [NSC628440], the “ΔGexp, experimentally” value on Recombinant human NQO2 is -8.485 kcal/mol. The IC50 on Recombinant human NQO2 (setting [4]) turned out to be 9.8 ± 0.92 µM; at Recombinant human NQO2 (setting [5]), 0.66 ± 0.08 µM; in the series with MDA-MB-468 cells (setting [6]), 4 ± 0.021 µM; in the series with K562 cells (96 hour exposure), 0.75 ± 0.76 µM. Besides, in the series on Recombinant human NQO1, the “inhibition of NQO1” value was “relatively weak inhibitor”.
Regarding `Cc1c(-c2ccc(C(=N)N)cc2)oc(-c2ccc(C(=N)N)cc2)c1C` [NSC305836], the “ΔGexp, experimentally” value on Recombinant human NQO2 was -10.07 kcal/mol. For the same molecule, the 50% inhibitory concentration (IC50) at Recombinant human NQO2 (setting [4]) came out at 0.2 ± 0.09 µM; on Recombinant human NQO2 (setting [5]) it was 0.05 ± 0.01 µM; with MDA-MB-468 cells (setting [6]) it was 3.9 ± 2.5 µM; with K562 cells (96 hour exposure) it was 5.5 ± 3.6 µM.
For `Cc1c2ccncc2c(C)c2c1[nH]c1ccccc12` [NSC71795], in that order: -10.07 kcal/mol, 0.24 ± 0.09 µM, 0.05 ± 0.01 µM, 0.27 ± 0.2 µM and 0.73 ± 0.6 µM.
For `Cc1c2cnccc2c(C)c2c1c1ccccc1n2CCNCc1ccccc1` [NSC164016], in that order: -10.74 kcal/mol, 3 ± 1.21 µM, 0.02 ± 0.01 µM, 0.43 ± 0.24 µM and 0.7 ± 0.29 µM.
Take `Nc1c2ccccc2nc2ccccc12` [NSC13000, 9-aminoacridine]: the “NFκB transcriptional (luciferase) activity” value in series [1] (0.1μM NSC13000, cells with or without 100μM NRH) is listed as “reduces the luciferase activity”. In addition, the half-inhibitory concentration (IC50) stood at 23 ± 5.1 µM with MDA-MB-468 cells (setting [7]) and 1 ± 1.4 µM in the series on K562 cells (Homo sapiens, K562, 96 h). The “basal and induced activity of NFκB” value in series [2] was “effectively suppressed”.
As for `Cc1ccc(NC(=O)c2ccc(CN3CCN(C)CC3)cc2)cc1Nc1nccc(-c2cccnc2)n1` [Imatinib, reference compound], the IC50 with K562 cells (Homo sapiens, K562, 96 h) was 0.68 ± 0.51 µM.
In the case of `N=C(N)c1ccc(-c2ccc(-c3ccc(C(=N)N)cc3)o2)cc1` [NSC305831], the IC50 on Recombinant human NQO2 (setting [3]) turned out to be 2.8 ± 0.61 µM; with MDA-MB-468 cells (setting [7]) it was 114 ± 52 µM; in the series on K562 cells (Homo sapiens, K562, 96 h) it was 27 ± 35 µM. The “ΔGexp, experimentally” value on Recombinant human NQO2 is -8.513 kcal/mol.
For the molecule `NC(=O)c1cc(N2CC2)c([N+](=O)[O-])cc1[N+](=O)[O-]` [CB1954, 5-(-aziridin-1-yl)-2,4-dinitrobenzamide, reference compound], the IC50 with BT474 cells (BT-474, read-out: IC50 of CB1954, absence of NRH) was greater than 1000 µM; with BT474 cells (BT-474, read-out: IC50 of CB1954, presence of 100μM NRH) it was 1000 µM; with MDA-MB-468 cells (Homo sapiens, MDA-MB-468, 3 h, read-out: IC50 of CB1954 alone), greater than 1000 µM. In the series with MDA-MB-468 cells (100μM CB1954 plus 100μM NRH, 3 hours), the “proliferation of MDA-MB-468 cells” value is reported as “about 25%”.
As for `Oc1ccc(/C=C/c2cc(O)cc(O)c2)cc1` [Resveratrol, reference compound], the IC50 with MDA-MB-468 cells (setting [7]) is greater than 100 µM; in the series with K562 cells (Homo sapiens, K562, 96 h), 72 ± 5.1 µM.
